Compounds with a hit are over-represented: about 1.9% of the library has one in this group of screens.
Cneo AK release: Cryptococcus neoformans lysis via adenylate kinase release; C. neoformans lysis, adenylate kinase release luminescence, 4 h; normalised: neutral wells 0, clomiphene wells 100; lysis activity, % at 15 µM; hit rate 0.2% among 360,000;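 active means mean lysis activity across replicates of at least 80%, whatever share of replicates individually reach that level; inactive means mean lysis activity below 80%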
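Signal: Adenylate kinase release luminescence | Assay system: Log-phase Cryptococcus neoformans yeast cells | Input: Cells at 5 × 10^6 per mL | Buffer or medium: Fresh YPD growth medium | Compound: Single dose | Schedule: Static 4 h at 37 °C with compound, 1 h detection | Controls: Clomiphene | Read-out: Luminescence rise reflecting yeast cell lysis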
XiGFP reactiv: X-chromosome reactivation activator; XiGFP mouse fibroblasts, % GFP-positive cells imaging, 3 d; cells co-treated with 5-aza-dC sensitizer; scaled so ellipticine positive control = 100%; activation, % at 7.58 µM; hit rate 0.055% among 360,000; AID 743238;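 active means mean normalized replicate activation at least 10% and every replicate at or above 10%; inconclusive means only one of the two criteria met; inactive means mean below 10% and not all replicates reach 10%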
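Material: SV40-immortalized XiGFP fibroblast cells, line 68-5-11 | Buffer or medium: DMEM containing 5-aza-dC | Dosing: One concentration, pinned | Times: 3 d treatment, 15 min room-temperature fixation | Controls: Ellipticine 6 µM positive control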
FN deposition inh: fibronectin deposition inhibition; AH1F fibroblasts, Alexa488-fibronectin deposition fluorescence, overnight; inhibition, % at 12.6 µM; hit rate 0.086% among 350,000; AID 743247;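 active means mean inhibition across replicates of 30% or more, regardless of how many single replicates reach that level; inconclusive means mean under 30% yet at least half of replicates reach 30%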
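Material: AH1F fibroblast monolayer depositing Alexa488-labelled fibronectin into matrix | Input: 10000 AH1F cells/well | Medium: DMEM plus 2% serum, read in PBS | Reagent: Alexa488-fibronectin, 24 nM final in well | Compound dosing: One dose per compound, pinned | Schedule: 1 h adhesion, overnight exposure | Measured by: Fluorescence at 485 nm excitation, 525 nm emission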
PGC1a acetyl inh: PGC1a acetylation modulation, inhibitor mode; hit rate 0.17% among 350,000; U2OS PGC1a acetylation, AlphaScreen anti-acetyl-lysine; with virally co-expressed GCN5 acetyltransferase; inhibition, % at 15.6 µM;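 active means every replicate shows inhibition of at least 40%; inconclusive means mean inhibition at least 40% but some replicate below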
CFTR F508del cor: correctors of CFTR F508del function in bronchial epithelial cells; CFBE cells, YFP halide quenching; stimulated with forskolin plus potentiator P3; % fluorescence drop versus neutral controls; activity (quench increase), % at 7.58 µM; hit rate 0.36% among 350,000;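 active means mean added fluorescence quench of at least 8% versus neutral control, with both replicates also reaching 8%; inconclusive means only one of the mean or replicate conditions met; inactive means mean below 8% and not both replicates reaching 8%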;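 further: cells transiently co-express mutant CFTR-F508del with the halide-sensitive YFP; corrector assay measuring rescue of mutant channel to the surface after 24 h compound exposure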
DENV2 CPE: DENV2-induced cell death inhibition. DENV2-infected cells, cytopathic effect rescue, plate reader. CPE inhibition, % at 9.99 µM. hit rate 1.7% among 350,000. AID 651640; in the data active means CPE inhibition above about 20%, passing the limit was not always enough; inconclusive means no clear call, values can overlap the other calls; tested in BHK-21 cells
A number is an active result; - = inactive; ? = inconclusive; . = no result given.

SMILES | Cneo AK release | XiGFP reactiv | FN deposition inh | PGC1a acetyl inh | CFTR F508del cor | DENV2 CPE
Cc1ccc(S(=O)(=O)N(C)C[C@@H]2OCCCC[C@@H](C)Oc3ccc(NS(=O)(=O)c4c(C)noc4C)cc3C(=O)N([C@H](C)CO)C[C@H]2C)cc1 | - | - | - | - | - | 62
C[C@H](CO)N1C[C@H](C)[C@H](CN(C)Cc2ccc(-c3ccccc3)cc2)Oc2c(NC(=O)c3nc4ccccc4s3)cccc2C1=O | - | - | . | - | - | 41
CCCNC(=O)C[C@@H]1CC[C@H]2[C@@H](COc3ccc(NC(=O)c4cccc(C(F)(F)F)c4)cc3C(=O)N2C)O1 | - | - | - | - | - | 24.1
CC(C)NC(=O)N1[C@@H](CO)[C@@H]2c3ccccc3N(C(=O)Nc3cccc(Cl)c3)C[C@@H]21 | - | - | . | - | - | -
CCc1ccc(C(O)c2ncc(-c3cccc(F)c3)[nH]2)cc1 (configuration not stated) | - | - | - | - | - | ?
OC(c1cc(-c2ccc(C(F)(F)F)cc2)nc(C(F)(F)F)c1)C1CCCCN1 (configuration not stated) | - | - | - | - | - | -
Cc1ccc(Cc2c(-c3ccccc3)nc3c4ccccc4ccn23)cc1 | . | - | - | . | - | -
O=C(C[C@H]1C=C[C@H](NS(=O)(=O)c2ccc(F)cc2)[C@H](CO)O1)NCc1ccccc1F | . | - | . | - | - | -
COc1cccc(C(=O)N2C[C@H]3[C@@H](c4ccccc42)[C@H](CO)N3C(=O)c2ccc(F)cc2)c1 | - | - | - | - | - | 26.7
N#CCC(=O)N/N=C/c1cn(Cc2cccc3ccccc23)c2ccccc12 | - | - | - | - | 11 | -
COc1ccc(-c2ccc3c(c2)O[C@@H](CN(C)CC2CC2)[C@@H](C)CN([C@@H](C)CO)S3(=O)=O)cc1 | . | - | . | - | - | .
C[C@@H]1CN(C)C(=O)Cc2ccccc2O[C@H]1CN(C)C(=O)OC(C)(C)C | . | - | - | . | . | .
O=C(CN1CCN(S(=O)(=O)c2ccccc2F)CC1)NC1CCCC1 | . | - | - | - | - | 22
C[C@@H]1CN([C@H](C)CO)C(=O)Cc2cc(NC(=O)CCCCCC(=O)Nc3ccccc3N)ccc2O[C@H]1CN(C)S(=O)(=O)c1cn(C)cn1 | - | - | - | - | - | -
N#Cc1ccc(-c2cccs2)nc1SCc1cccnc1 | - | - | - | - | 9.0 | -
CC(C)NC(=O)N(C)C[C@H]1Oc2ccc(NC(=O)CCC(F)(F)F)cc2C(=O)N([C@H](C)CO)C[C@H]1C | - | - | . | - | - | 71.5
C[C@@H](NC(=O)C[C@@H]1CC[C@@H]2[C@H](COC[C@H](O)CN2C(=O)Nc2cc(Cl)cc(Cl)c2)O1)c1ccccc1 | - | - | - | - | - | -
CC(Sc1nc2ncc(Cl)cc2[nH]1)C(=O)Nc1ccc(C(N)=O)cc1 (configuration not stated) | - | - | . | - | - | 117.6
C[C@@H]1CN([C@H](C)CO)C(=O)c2cc(Br)cnc2O[C@H]1CN(C)C(=O)Nc1ccccc1 | - | - | - | - | - | -
Cc1c(C(=O)Nc2ccc(C(=O)Nc3ccccc3)cc2)cccc1[N+](=O)[O-] | - | - | - | - | - | 26
C[C@H](CO)N1C[C@H](C)[C@H](CN(C)Cc2ccc(Cl)c(Cl)c2)Oc2ccc(NC(=O)CCCCCC(=O)Nc3ccccc3N)cc2CC1=O | - | - | . | - | - | -
O=C(CSc1nc(C(F)(F)F)cc(=O)[nH]1)N1CCOCC1 | . | - | - | . | - | -
C[C@H](CO)N1C[C@H](C)[C@H](CN(C)Cc2ccncc2)Oc2c(NC(=O)C3CCCCC3)cccc2C1=O | - | - | . | - | - | -
C[C@@H]1CN([C@H](C)CO)C(=O)c2cc(NC(=O)c3ccncc3)ccc2O[C@@H]1CN(C)C(=O)Nc1ccc(C(F)(F)F)cc1 | - | - | - | - | - | -
Cc1cccc(CN2C(=O)/C(=C\c3ccc(C(=O)NCCCN4CCN(C)CC4)cc3)Oc3ccccc32)c1 | - | - | - | . | - | -
SMILES | Cneo AK release | XiGFP reactiv | FN deposition inh | PGC1a acetyl inh | CFTR F508del cor | DENV2 CPE
COc1cc(CN(C)CC2CCCN(CCc3ccccc3F)C2)cc(Cl)c1OC (configuration not stated) | - | - | - | - | - | -
O=c1[nH]c(=O)n([C@H]2C[C@H](O)[C@@H](CO)O2)cc1C(F)(F)F | - | 25.3 | - | - | - | -
CO[C@@H]1CN(C)C(=O)c2cc(NC(=O)Nc3cccc(F)c3)ccc2OC[C@@H](C)N(C)C[C@H]1C | - | - | - | - | - | -
C/C=C/c1ccc([C@H]2[C@@H](C#N)N(C(=O)NC3CCCCC3)[C@H]2CO)cc1 | - | - | - | - | - | -
CO[C@H]1CN(C)C(=O)c2ccc(NC(=O)NC(C)C)cc2OC[C@@H](C)NC[C@H]1C | 82.4 | - | - | . | . | -
N#Cc1ccc(-c2ccc([C@H]3[C@H]4CN(C(=O)Nc5ccc(F)cc5)CCCCN4[C@H]3CO)cc2)cc1 | - | - | . | - | - | 23.8
O=C(CCCCCCCC(=O)NNC(=O)Nc1ccccc1)NNC(=O)Nc1ccccc1 | . | - | - | . | - | 115.2
O=C(CSc1nc2ccccc2c(=O)n1-c1ccc(F)cc1F)NC1CC1 | - | - | - | - | - | -
Cc1ccc(S(=O)(=O)N(C)C[C@H]2OCCCC[C@H](C)Oc3ccc(NS(=O)(=O)c4c(C)noc4C)cc3C(=O)N([C@@H](C)CO)C[C@@H]2C)cc1 | - | - | - | - | - | 43
CN(C)CC#Cc1cccc(-c2nc(C(=O)N[C@@H]3CCN(Cc4ccccc4)C3)cc3c2[C@H](CCO)N(S(=O)C(C)(C)C)C3)c1 (some centres not stated) | . | . | . | - | - | 48
O=C(C[C@H]1CC[C@@H]2[C@H](COC[C@@H](O)CN2Cc2ccccc2)O1)N[C@@H]1CCN(Cc2ccccc2)C1 | - | - | - | - | - | -
CCCNC(=O)C[C@@H]1CC[C@H]2[C@@H](COC[C@H](O)CN2Cc2ccccc2F)O1 | 97 | - | - | - | - | -
C[C@H]1CN([C@@H](C)CO)C(=O)c2cc(NC(=O)CCCCCC(=O)Nc3ccccc3N)ccc2O[C@H]1CN(C)C(=O)Nc1ccc(F)cc1 | . | - | . | - | - | 34.7
Cc1cccc(Cl)c1OCCN1CCCC1 | - | - | - | - | - | 70.5
CCc1nc2nc(C)c(NS(=O)(=O)c3ccc(Br)s3)c(=O)n2[nH]1 | - | - | - | - | - | 43.9
